Active and inactive are the calls of the source. No cut-off for these calls is given here.
Experiments:
Type in all cases: cell-based
HEK293T = assay: Modulation of Gal4-fused VP16 expressed in HEK293T cells co-transfected with UAS repoter gene assessed as increase in luciferase activity at 0.02 to 200 uM incubated for 18 hrs by luciferase reporter gene assay; conditions: Human alphaherpesvirus 2, filed as modulator, dose 0.02-200 µM
Method in brief: (§1)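 Cells in 10-cm dishes were transfected with Gal4-VP16 expression plasmid (2 μg) plus 5xUAS-luciferase reporter (2 μg) for 18 h. They were replated at 10,000 cells/well for 4 h, then given ligand or vehicle (water, ethanol or DMSO) in quadruplicate for 18 h. Luciferase was read with Britelite Plus. Fold change is versus vehicle-treated cells, with one-way ANOVA versus vehicle.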

PC-12 [1] = assay: Modulation of Gal4-fused VP16 expressed in PC12 cells co-transfected with UAS repoter gene assessed as increase in luciferase activity at 0.02 to 200 uM incubated for 18 hrs by luciferase reporter gene assay; conditions: Human alphaherpesvirus 2, filed as modulator, dose 0.02-200 µM; method in brief: as §1
[2] = biological target: Nuclear receptor subfamily 4 group A member 2 (Homo sapiens) (UniProt P43354); assay: Modulation of full length human Nurr1 expressed in HEK293T cells co-transfected with luciferase reporter plasmid harboring NBRE response element assessed as increase in luciferase activity incubated for 18 hrs by luciferase-reporter gene assay; conditions: filed as modulator, dose 0.002-200 µM
Nuclear receptor subfamily 4 group A member 2 (Homo sapiens), sequence (P43354 whole entry): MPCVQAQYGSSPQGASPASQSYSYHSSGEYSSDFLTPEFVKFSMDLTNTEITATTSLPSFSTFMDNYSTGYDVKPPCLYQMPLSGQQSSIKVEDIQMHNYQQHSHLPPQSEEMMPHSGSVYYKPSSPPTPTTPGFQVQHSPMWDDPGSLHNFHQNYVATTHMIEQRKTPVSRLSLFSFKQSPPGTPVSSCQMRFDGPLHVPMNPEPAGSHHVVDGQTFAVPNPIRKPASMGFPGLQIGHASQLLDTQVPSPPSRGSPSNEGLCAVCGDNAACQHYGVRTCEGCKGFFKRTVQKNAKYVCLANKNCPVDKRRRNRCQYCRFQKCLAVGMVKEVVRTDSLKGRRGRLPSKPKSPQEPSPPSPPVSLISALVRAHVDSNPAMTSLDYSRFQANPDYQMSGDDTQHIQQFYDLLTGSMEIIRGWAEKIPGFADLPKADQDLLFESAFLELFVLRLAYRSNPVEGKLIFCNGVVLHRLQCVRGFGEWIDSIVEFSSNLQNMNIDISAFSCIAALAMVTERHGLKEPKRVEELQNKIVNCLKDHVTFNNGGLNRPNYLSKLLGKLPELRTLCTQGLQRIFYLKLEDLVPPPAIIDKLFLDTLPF
Method in brief: (§2)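 Full-length Nurr1 plasmid, alone (2 μg) or 1 μg plus full-length RXRα (1 μg), cotransfected with 3xNBRE- or 3xNurRE-luciferase reporter (6 μg) using Lipofectamine 2000, 18 h. Cells replated at 10,000/well for 4 h. Four ligand concentrations, or vehicle (water, ethanol or DMSO), added in quadruplicate for 18 h. Luciferase read. Fold change vs vehicle, mean ± s.e.m., one-way ANOVA vs vehicle.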

[3] = biological target: Nuclear receptor subfamily 4 group A member 2 (Homo sapiens) (UniProt P43354); assay: Modulation of full length human Nurr1 expressed in HEK293T cells co-transfected with RXRalpha and luciferase reporter plasmid harboring NurRE response element assessed as increase in luciferase activity incubated for 18 hrs by luciferase-reporter gene assay; conditions: filed as modulator, dose 0.0002-200 µM; method in brief: as §2
HEK-293T = assay: Cytotoxicity in human HEK293T cells assessed as reduction in cell viability at 0.02 to 200 uM incubated for 18 hrs by Cell Titer-Glo assay; conditions: dose 0.02-200 µM
Method in brief: (§3)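 Cells seeded at 1.5 million per 10-cm dish. Next day they were replated at 10,000 cells/well and rested 4 h. Ligand or vehicle (water, ethanol or DMSO, by ligand) was added in dose-response format in quadruplicate. After 18 h, viability was read by CellTiter-Glo luminescence. Data are mean ± s.e.m., generally representative of 2 independent experiments. One-way ANOVA versus vehicle.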

[4] = biological target: Nuclear receptor subfamily 4 group A member 2 (Homo sapiens) (UniProt P43354); assay: Modulation of full length human Nurr1 expressed in SKNBE(2) cells co-transfected with RXRalpha and luciferase reporter plasmid harboring NBRE response element assessed as increase in luciferase activity incubated for 18 hrs by luciferase-reporter gene assay; conditions: SKNBE2, filed as modulator, dose 0.0002-200 µM
Method in brief: (§4)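 SK-N-BE(2)-C cells were kept in 1:1 EMEM/F12 with 10% FBS at 37°C and 5% CO2. They were cotransfected with full-length Nurr1 (1 μg), full-length RXRα (1 μg) and 3xNBRE- or 3xNurRE-luc reporter (6 μg) for 18 h, replated at 10,000 cells/well for 4 h, and then treated with ligand or vehicle in quadruplicate for 18 h. The readout was luciferase luminescence as fold over vehicle, reported as mean ± s.e.m. (n=4) from 2 independent experiments, one-way ANOVA.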

[5] = biological target: Nuclear receptor subfamily 4 group A member 2 (Homo sapiens) (UniProt P43354); assay: Modulation of full length human Nurr1 expressed in PC12 cells co-transfected with RXRalpha and luciferase reporter plasmid harboring NurRE response element assessed as increase in luciferase activity incubated for 18 hrs by luciferase-reporter gene assay; conditions: PC-12, filed as modulator, dose 0.0002-200 µM
Method in brief: (§5)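 PC12 cells were grown at 37°C and 5% CO2 in […] medium with 15% horse serum and 2.5% FBS. They were transfected with full-length Nurr1 (1 μg) plus full-length RXRα (1 μg) and 3xNBRE- or 3xNurRE-luciferase reporter (6 μg) for 18 h, then replated at 10,000 cells/well for 4 h. Ligand or vehicle (water, ethanol or DMSO) was added in quadruplicate for 18 h. Luminescence was read as fold change over vehicle. Results are mean ± s.e.m., n=4, from 2 independent experiments, analysed by one-way ANOVA against vehicle.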

SKNBE2 = assay: Modulation of Gal4-fused VP16 expressed in SKNBE(2) cells co-transfected with UAS repoter gene assessed as increase in luciferase activity at 0.02 to 200 uM incubated for 18 hrs by luciferase reporter gene assay; conditions: Human alphaherpesvirus 2, filed as modulator, dose 0.02-200 µM; method in brief: as §1
SK-N-BE(2) = assay: Cytotoxicity in human SKNBE2 cells assessed as reduction in cell viability at 0.02 to 200 uM incubated for 18 hrs by Cell Titer-Glo assay; conditions: dose 0.02-200 µM; method in brief: as §3
[6] = biological target: Nuclear receptor subfamily 4 group A member 2 (Homo sapiens) (UniProt P43354); assay: Modulation of full length human Nurr1 expressed in PC12 cells co-transfected with luciferase reporter plasmid harboring NBRE response element assessed as increase in luciferase activity incubated for 18 hrs by luciferase-reporter gene assay; conditions: PC-12, filed as modulator, dose 0.002-200 µM
Method in brief: (§6)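 Here PC12 cells (FK-12 medium, 15% horse serum, 2.5% FBS, 37°C, 5% CO2) received full-length Nurr1 (2 μg) without RXRα, plus 3xNBRE- or 3xNurRE-luciferase reporter (6 μg), for 18 h. Cells were replated at 10,000/well for 4 h, then treated with ligand or vehicle in quadruplicate for 18 h. Luciferase luminescence was normalized to vehicle-treated cells. Results are mean ± s.e.m. (n=4) from 2 independent experiments, with one-way ANOVA against vehicle.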

[7] = biological target: Nuclear receptor subfamily 4 group A member 2 (Homo sapiens) (UniProt P43354); assay: Modulation of full length human Nurr1 expressed in HEK293T cells co-transfected with luciferase reporter plasmid harboring NurRE response element assessed as increase in luciferase activity incubated for 18 hrs by luciferase-reporter gene assay; conditions: filed as modulator, dose 0.002-200 µM; method in brief: as §2
[8] = biological target: Nuclear receptor subfamily 4 group A member 2 (Homo sapiens) (UniProt P43354); assay: Modulation of full length human Nurr1 expressed in SKNBE(2) cells co-transfected with RXRalpha and luciferase reporter plasmid harboring NurRE response element assessed as increase in luciferase activity incubated for 18 hrs by luciferase-reporter gene assay; conditions: SKNBE2, filed as modulator, dose 0.0002-200 µM; method in brief: as §4
[9] = biological target: Nuclear receptor subfamily 4 group A member 2 (Homo sapiens) (UniProt P43354); assay: Modulation of full length human Nurr1 expressed in HEK293T cells co-transfected with RXRalpha and luciferase reporter plasmid harboring NBRE response element assessed as increase in luciferase activity incubated for 18 hrs by luciferase-reporter gene assay; conditions: filed as modulator, dose 0.0002-200 µM; method in brief: as §2
PC-12 [10] = assay: Cytotoxicity in rat PC-12 cells assessed as reduction in cell viability at 0.02 to 200 uM incubated for 18 hrs by Cell Titer-Glo assay; conditions: pc-12, 18 h, dose 0.02-200 µM; method in brief: as §3
[11] = biological target: Nuclear receptor subfamily 4 group A member 2 (Homo sapiens) (UniProt P43354); assay: Modulation of full length human Nurr1 expressed in SKNBE(2) cells co-transfected with luciferase reporter plasmid harboring NurRE response element assessed as increase in luciferase activity incubated for 18 hrs by luciferase-reporter gene assay; conditions: SKNBE2, filed as modulator, dose 0.002-200 µM
[12] = biological target: Nuclear receptor subfamily 4 group A member 2 (Homo sapiens) (UniProt P43354); assay: Modulation of full length human Nurr1 expressed in PC12 cells co-transfected with luciferase reporter plasmid harboring NurRE response element assessed as increase in luciferase activity incubated for 18 hrs by luciferase-reporter gene assay; conditions: PC-12, filed as modulator, dose 0.002-200 µM; method in brief: as §6
[13] = biological target: Nuclear receptor subfamily 4 group A member 2 (Homo sapiens) (UniProt P43354); assay: Modulation of full length human Nurr1 expressed in SKNBE(2) cells co-transfected with luciferase reporter plasmid harboring NBRE response element assessed as increase in luciferase activity incubated for 18 hrs by luciferase-reporter gene assay; conditions: SKNBE2, filed as modulator, dose 0.002-200 µM
[14] = biological target: Nuclear receptor subfamily 4 group A member 2 (Homo sapiens) (UniProt P43354); assay: Modulation of full length human Nurr1 expressed in PC12 cells co-transfected with RXRalpha and luciferase reporter plasmid harboring NBRE response element assessed as increase in luciferase activity incubated for 18 hrs by luciferase-reporter gene assay; conditions: PC-12, filed as modulator, dose 0.0002-200 µM; method in brief: as §5

SMILES: COc1ccc(-c2cc3onc(-c4ccccc4)c3c(=O)n2C)cc1
- Activity (HEK293T): Active
- Activity (PC-12 [1]): Active
- Activity [2]: Dose-Dependent Effect
- Activity [3]: Dose-Dependent Effect
- Activity (HEK-293T): Non-Toxic
- Activity [4]: Dose-Dependent Effect
- Activity [5]: Dose-Dependent Effect
- Activity (SKNBE2): Active
- Activity (SK-N-BE(2)): Non-Toxic
- Activity [6]: Dose-Dependent Effect
- Activity [7]: Dose-Dependent Effect
- Activity [8]: Dose-Dependent Effect
- Activity [9]: Dose-Dependent Effect
- Activity (PC-12 [10]): Non-Toxic
- Activity [11]: Dose-Dependent Effect
- Activity [12]: Dose-Dependent Effect
- Activity [13]: Dose-Dependent Effect
- Activity [14]: Dose-Dependent Effect

Source: ChEMBL document CHEMBL5030505, “Assessment of NR4A Ligands That Directly Bind and Modulate the Orphan Nuclear Receptor Nurr1” (J Med Chem, 2020)
